Only a selection was taken, and hits are over-represented in it overall.
CHOP inh = blocks CHOP induction under ER stress | inhibition, % at 10 µM | CHO-K1 CHOP-promoter luciferase, tunicamycin-induced, 15-18 h | 3.8% of 220,000 active | AID 2732;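 active means compounds that reduced the stress-induced luciferase reporter signal by more than about 70% of percent inhibition, limit read from the data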;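 further: 0% = tunicamycin plus vehicle and 100% = wells without tunicamycin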
UPR CHOP act = activators of apoptotic arm of unfolded protein response (CHOP). activation, % at 10 µM. 0.34% of 330,000 active. CHO-CHOP luciferase reporter, UPR activation, luminescence; percent of tunicamycin response over DMSO baseline;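 active means at 10 µM dose, activation of 40% or more, normalized to positive control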;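 further: 100% = tunicamycin at 10 µg/mL and 0% = DMSO alone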
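System: CHO-CHOP luciferase reporter cell line | Buffer or medium: F12 medium containing 10% fetal bovine serum | Doses: One dose, 10 µM in 0.5% DMSO | Times: 6 h compound exposure at 37 °C after overnight seeding | Signal: Luciferase luminescence | Read-out: % activation vs tunicamycin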
UPR XBP1 act = adaptive UPR (XBP1) activation. CHO-XBP1 luciferase reporter, IRE1-XBP1 UPR activation, luminescence; percent of tunicamycin response, DMSO as zero. activation, % at 20 µM. 0.33% of 330,000 active. AID 463104;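 active means versus positive control, 20 µM dose yields 30% or more activation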;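 further: 100% = tunicamycin at 10 µg/mL and 0% = DMSO only wells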
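assay system = CHO-XBP1 luciferase reporter cells | amount = 1000 cells/well | buffer or medium = F12 plus 10% FBS | compound dosing = single point, 20 µM final compound, 1% DMSO | incubation = 16-18 h cell attachment at 37 °C, then 6 h compound exposure | detection = Steady-Glo luminescence read | controls = tunicamycin 10 µg/mL and vehicle-only wells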
FXN GAA850 act = activators of GAA850 frataxin (FXN) promoter | HEK293 lucGAA850 FXN promoter luciferase reporter, 24 h; percent of 10 µM SAHA response | activation, % at 6 µM | 0.56% of 360,000 active | AID 540364;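 active means activation above the average of all compounds screened plus 3 SD, cutoff fixed separately per campaign, cut at about 7.5% in these data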;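 further: 0% = DMSO wells and 100% = 10 µM SAHA wells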
* hit, by the source's call; / = not tested or not shown.

SMILES	CHOP inh	UPR CHOP act	UPR XBP1 act	FXN GAA850 act
COc1cc(NS(=O)(=O)c2ccc(N/C=C(\C#N)c3nc4cc(Cl)ccc4o3)cc2)nc(OC)n1	91.8*	0.3	-1.2	-1.5
Cc1c(NC(=O)/C(C#N)=C/c2ccc(-c3ccc(Cl)cc3)o2)c(=O)n(-c2ccccc2)n1C	67.6	4.1	16.2	0.3
CC1(C)CC(=O)C=C(c2cccc(OC(=O)c3ccc(-c4ccccc4)cc3)c2)C1=O	/	/	/	0.3
CCC(C)Sc1nc2c([nH]c3ccccc32)c(=O)n1C (centres undefined)	9.8	-0.6	0.0	3.6
CC(C)(C)C(=O)NC(=S)NNC(=O)c1ccc(Cl)cc1Cl	92.5*	-0.5	12.5	0.2
NC(=O)c1ccsc1NC(=O)c1ccc(S(=O)(=O)N2CCCC2)cc1	34.7	2.6	3.5	1.9
O=C1CCC2c3[nH]c4ccccc4c3CCN12 (centres undefined)	/	/	/	0.6
Cc1ccc(C(C)C)c(OCC(O)CN(C)Cc2ccccc2)c1 (centres undefined)	/	0.6	-2.5	0.7
OC(CNCCc1ccc(Cl)cc1)COc1ccc2ccccc2c1 (centres undefined)	100.4*	/	/	2.7
Cc1cc(Cl)ccc1OCC(=O)Nc1ccccc1CO	24.9	4.5	4.5	1.9
N#Cc1c(NC(=O)CSc2nnnn2C2CCCC2)sc2c1CCCC2	81.7*	-1.1	2.5	1.7
CCN(CCCNC(=O)CN1C(=O)COc2ccccc21)c1cccc(C)c1	86.5*	-0.1	-5.1	0.0
Cc1cc(C(=O)COC(=O)c2ccc[nH]c2=O)c(C)n1C1CC1	3.4	2.9	-4.2	-1.7
Cc1cccc(NC(=O)CSc2nc3nc4c(cc3c(=O)n2-c2ccccc2)CCCC4)c1	80.2*	5.1	1.6	2.4
COc1ccc(N2c3ccccc3CN(Cc3ccccc3)[C@@H](C)[C@H]2Cc2cccnc2)cc1	/	/	/	-2.2
COCCN(C(=O)COC(=O)C12CC3CC(CC(O)(C3)C1)C2)c1c(N)n(Cc2ccccc2)c(=O)[nH]c1=O	/	/	/	0.7
CC1(C)CC(=O)C(C2C3=C(CC(C)(C)CC3=O)Oc3ccc4ccccc4c32)C(=O)C1 (centres undefined)	76.8*	1.7	-0.8	2.5
Cc1cc(C(=O)COc2cccnc2[N+](=O)[O-])c(C)n1-c1ccccc1	75.2*	-10.1	-4.7	-12.8
CN(C)C/C(Cl)=C(\Cl)c1ccccc1	76.7*	-0.4	-5.8	-0.9
CCN1C(=O)C(CC(=O)Nc2ccc(F)cc2)N(CCc2ccc(OC)cc2)C1=S (centres undefined)	93.2*	-1.1	-2.0	1.5
CC(C)(C)c1ccc(-c2c(C#N)c(N)nc3c2CCCC3)s1	9.4	0.8	3.1	4.0
Cc1cn([C@H]2C[C@H](O)[C@@H](CNS(=O)(=O)N3CCCC3)O2)c(=O)[nH]c1=O	/	/	/	-1.4
NC(=O)c1[nH]cnc1N=NN(CCO)Cc1ccccc1	/	/	/	-0.1
CCCCCCCCCCCCCCCC[n+]1ccc(C(N)=O)cc1	70.4*	1.2	-1.3	-4.2
C[C@@H]1CN([C@@H](C)CO)C(=O)c2cc(Br)cnc2O[C@H]1CN(C)C(=O)Cc1ccccn1	/	/	/	-1.8
SMILES	CHOP inh	UPR CHOP act	UPR XBP1 act	FXN GAA850 act
Brc1ccc(-c2nc(N/N=C/c3cccnc3)c3ccccc3n2)cc1	74.2*	3.1	2.2	-1.1
CC(C)NC(=O)C1(O)c2ccccc2NC(=O)N1c1ccc(Cl)c(Cl)c1 (centres undefined)	81.3*	-1.1	-1.2	-0.8
COc1cc(OC)c(OC)cc1/C=N/Nc1nc2ccccc2[nH]1	-9.1	1.7	4.9	0.6
N#C/C(=N/Nc1ccc(OC(F)(F)F)cc1)C(N)=S	73.9*	11.0	5.1	-8.8
CCn1cc(/C=C(\NC(=O)c2ccccc2)C(=O)NCCCn2ccnc2)c2ccccc21	/	/	/	0.9
COc1nc(N/N=C/c2ccc(-c3cccc([N+](=O)[O-])c3)o2)nc(N2CCOCC2)n1	70.8*	/	/	/
Cc1cc(C(=O)COc2ccc(Br)cc2F)c(C)n1CC1CCCO1 (centres undefined)	/	/	/	0.7
COc1cccc2nc3c(C(=O)NCCN(C)C)cccc3cc12	/	/	/	-0.3
CCCS(=O)(=O)NC(=O)C1(C)CCCN(C(=O)c2ccccc2C(F)(F)F)C1 (centres undefined)	/	/	/	2.0
COc1cc(C(=O)O/N=C(\N)c2ccc([N+](=O)[O-])cc2)cc(OC)c1OC	-9.1	-1.3	2.6	1.4
COc1cc(/C=C2\SC(=O)N(Cc3ccc(Cl)cc3)C2=O)cc([N+](=O)[O-])c1O	106.5*	/	/	1.1
Cc1cc(C)nc(NS(=O)(=O)c2ccc(N/C=C/C(=O)c3ccc(Cl)c(Cl)c3)cc2)n1	80.3*	0.5	-1.9	3.6
